According to ChEMBL document CHEMBL1153263, “3-Acrylamide-4-aryloxyindoles: synthesis, biological evaluation and metabolic stability of potent and selective EP3 receptor antagonists” (Bioorg Med Chem Lett, 2009):

Columns and labels:
[1] = target: T1, Prostaglandin E2 receptor EP3 subtype (Homo sapiens, UniProt P43115); assay: Displacement of [3H]PGE2 from human EP3 receptor at 20 uM in presence of normal buffer
T1 sequence (P43115 whole entry): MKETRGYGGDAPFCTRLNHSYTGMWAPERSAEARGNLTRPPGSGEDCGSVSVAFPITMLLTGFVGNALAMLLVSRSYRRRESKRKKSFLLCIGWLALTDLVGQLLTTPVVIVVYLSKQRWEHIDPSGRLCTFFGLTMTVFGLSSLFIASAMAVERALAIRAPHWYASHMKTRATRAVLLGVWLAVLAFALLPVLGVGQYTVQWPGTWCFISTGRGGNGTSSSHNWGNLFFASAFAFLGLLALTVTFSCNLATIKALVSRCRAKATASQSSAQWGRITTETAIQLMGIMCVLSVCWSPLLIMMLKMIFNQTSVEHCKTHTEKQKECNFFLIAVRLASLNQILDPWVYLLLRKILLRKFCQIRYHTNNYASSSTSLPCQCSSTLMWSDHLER

[2] = target: T2, Prostaglandin E2 receptor EP3 subtype (Homo sapiens) (UniProt P43115); assay: Ratio IC50 for human EP3 receptor in presence of human serum to IC50 for human EP3 in absence of human serum
T2 sequence (whole entry): T1 sequence (P43115 whole entry)

[3] = target: T1, Prostaglandin E2 receptor EP3 subtype; assay: Displacement of [3H]PGE2 from human EP3 receptor at 20 uM in presence of 10% human serum
[4] = Metabolic stability in rat liver microsome assessed as compound remaining at 5 uM after 30 mins; assay type: ADME; conditions: liver microsomes, read-out: Stability
Outline: (§1)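 Liver microsomes at 0.8 mg/mL protein incubated with compound at 5 µM. Percent parent remaining after 30 min measured by LC–MS/MS.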

[5] = target: Prostaglandin E2 receptor EP2 subtype (Homo sapiens, UniProt P43116); assay: Displacement of radioligand from EP2 receptor
Sequence of Prostaglandin E2 receptor EP2 subtype (P43116 whole entry): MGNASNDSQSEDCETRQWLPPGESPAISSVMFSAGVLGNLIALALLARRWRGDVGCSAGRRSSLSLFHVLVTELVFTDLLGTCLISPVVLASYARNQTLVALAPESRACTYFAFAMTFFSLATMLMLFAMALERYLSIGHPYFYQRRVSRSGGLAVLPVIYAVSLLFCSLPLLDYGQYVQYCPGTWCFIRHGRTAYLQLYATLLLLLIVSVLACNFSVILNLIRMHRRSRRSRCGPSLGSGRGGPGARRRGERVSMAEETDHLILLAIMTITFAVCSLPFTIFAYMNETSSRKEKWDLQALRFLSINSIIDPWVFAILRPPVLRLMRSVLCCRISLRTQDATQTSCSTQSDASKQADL

[6] = target: T3, Prostaglandin E2 receptor EP1 subtype (Homo sapiens, UniProt P34995); assay: Displacement of radioligand from EP1 receptor
T3 sequence (P34995 whole entry): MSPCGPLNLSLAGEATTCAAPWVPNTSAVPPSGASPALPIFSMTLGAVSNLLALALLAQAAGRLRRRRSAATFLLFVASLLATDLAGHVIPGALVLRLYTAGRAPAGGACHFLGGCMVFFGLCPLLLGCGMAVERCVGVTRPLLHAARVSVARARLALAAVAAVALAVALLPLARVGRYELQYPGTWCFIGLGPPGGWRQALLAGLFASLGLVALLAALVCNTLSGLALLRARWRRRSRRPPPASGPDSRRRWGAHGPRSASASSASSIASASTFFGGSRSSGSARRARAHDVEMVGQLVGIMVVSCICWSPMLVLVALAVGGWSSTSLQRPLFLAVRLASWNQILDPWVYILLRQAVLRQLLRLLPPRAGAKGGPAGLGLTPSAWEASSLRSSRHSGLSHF

[7] = target: Prostaglandin E2 receptor EP4 subtype (Homo sapiens, UniProt P35408); assay: Displacement of radioligand from EP4 receptor
Sequence of Prostaglandin E2 receptor EP4 subtype (P35408 whole entry): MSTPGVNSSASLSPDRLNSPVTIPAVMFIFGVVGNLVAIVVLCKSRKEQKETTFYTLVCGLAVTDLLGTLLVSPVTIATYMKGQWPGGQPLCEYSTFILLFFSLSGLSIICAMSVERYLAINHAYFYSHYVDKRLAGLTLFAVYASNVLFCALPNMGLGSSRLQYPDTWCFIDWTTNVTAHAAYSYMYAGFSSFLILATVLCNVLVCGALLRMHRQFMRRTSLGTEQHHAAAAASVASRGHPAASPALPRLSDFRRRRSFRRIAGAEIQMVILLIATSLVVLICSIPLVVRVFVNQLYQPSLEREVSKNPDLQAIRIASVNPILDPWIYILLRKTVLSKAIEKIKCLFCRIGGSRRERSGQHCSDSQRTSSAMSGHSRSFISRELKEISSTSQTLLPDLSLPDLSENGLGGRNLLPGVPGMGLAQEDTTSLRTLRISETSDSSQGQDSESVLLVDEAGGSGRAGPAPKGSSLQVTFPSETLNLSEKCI

[8] = target: Prostaglandin F2-alpha receptor (Homo sapiens, UniProt P43088); assay: Displacement of radioligand from FP receptor
Sequence of Prostaglandin F2-alpha receptor (P43088 whole entry): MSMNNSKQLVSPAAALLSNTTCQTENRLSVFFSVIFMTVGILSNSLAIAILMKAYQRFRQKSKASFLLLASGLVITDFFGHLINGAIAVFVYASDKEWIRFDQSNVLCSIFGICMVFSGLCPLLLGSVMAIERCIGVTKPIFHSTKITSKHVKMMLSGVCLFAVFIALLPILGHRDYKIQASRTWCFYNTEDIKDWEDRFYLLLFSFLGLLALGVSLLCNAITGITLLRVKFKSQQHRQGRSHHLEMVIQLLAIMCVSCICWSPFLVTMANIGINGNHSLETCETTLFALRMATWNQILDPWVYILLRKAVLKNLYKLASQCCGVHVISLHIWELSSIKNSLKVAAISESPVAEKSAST

[9] = Metabolic stability in human liver microsome assessed as compound remaining at 5 uM after 30 mins; assay type: ADME; conditions: liver microsomes, read-out: Stability; outline: as §1

Compound	IC50 [1] [nM]	Ratio IC50 [2]	IC50 [3] [nM]	remaining at 0.5 h, 5 µM [4] [%]	IC50 [5] [nM]	IC50 [6] [nM]	IC50 [7] [nM]	IC50 [8] [nM]	remaining at 0.5 h, 5 µM [9] [%]
Cn1cc(/C=C/C(=O)NS(=O)(=O)c2ccc(F)c(F)c2)c2c(Oc3cnc4ccccc4n3)cccc21	6.1	35.3	217						
COc1cccc(Oc2cccc3c2c(/C=C/C(=O)NS(=O)(=O)c2ccc(F)c(F)c2)cn3C)c1	4.4								
Cn1cc(/C=C/C(=O)NS(=O)(=O)c2ccc(Cl)c(Cl)c2)c2c(Oc3ccc4ccccc4c3)cccc21	11.8	7.8	92.9						
Cn1cc(/C=C/C(=O)NS(=O)(=O)c2cc(Cl)c(Cl)s2)c2c(Oc3ccc4ccccc4c3)cccc21	4.6	19.4	89.6						
Cn1cc(/C=C/C(=O)NS(=O)(=O)c2ccc(F)c(F)c2)c2c(Oc3ccc(F)c(F)c3)cccc21	4.7	41.9	196						
Cn1cc(/C=C/C(=O)NS(=O)(=O)c2ccc(F)c(F)c2)c2c(Oc3ccc(Cl)cc3)cccc21	27.3	28.4	776						
Cn1cc(/C=C/C(=O)NS(=O)(=O)c2cc(F)c(F)cc2F)c2c(Oc3ccc(F)cc3F)cccc21	84.8								
Cn1cc(/C=C/C(=O)NS(=O)(=O)c2ccc(F)c(F)c2)c2c(Oc3ccc(Cl)c(Cl)c3)cccc21	12.4	4.1	50.8	14.9	4200	> 10000	20400	2400	58.8
Cn1cc(/C=C/C(=O)NS(=O)(=O)c2cc(F)c(F)cc2F)c2c(Oc3ccc(Cl)c(F)c3)cccc21	6.7	8	53.9		10000	1370	10000	2230	
Cn1cc(/C=C/C(=O)NS(=O)(=O)c2cc(F)cc(F)c2)c2c(Oc3ccc4ccccc4c3)cccc21	44.9	3.5	157						
Cn1cc(/C=C/C(=O)NS(=O)(=O)c2ccc(Cl)cc2Cl)c2c(Oc3ccc4ccccc4c3)cccc21	54.1	28.5	1540						
COc1cccc(Oc2cccc3c2c(/C=C/C(=O)NS(=O)(=O)c2cc(F)c(F)cc2F)cn3C)c1	5.1								
Cn1cc(/C=C/C(=O)NS(=O)(=O)c2cc(F)c(F)cc2F)c2c(Oc3ccc(F)cc3Cl)cccc21	18.1	17.5	316						
Cn1cc(/C=C/C(=O)NS(=O)(=O)c2cc(F)c(F)cc2F)c2c(Oc3cnc4ccccc4n3)cccc21	7.2	17.7	128						
Cn1cc(/C=C/C(=O)NS(=O)(=O)c2cc(Cl)cc(Cl)c2)c2c(Oc3ccc4ccccc4c3)cccc21	8.7	37	321						
COc1ccc(S(=O)(=O)NC(=O)/C=C/c2cn(C)c3cccc(Oc4ccc5ccccc5c4)c23)cc1	101								
Cn1cc(/C=C/C(=O)NS(=O)(=O)c2ccccc2F)c2c(Oc3ccc4ccccc4c3)cccc21	11.9	54.3	646						
Cn1cc(/C=C/C(=O)NS(=O)(=O)c2ccccc2Cl)c2c(Oc3ccc4ccccc4c3)cccc21	18.4	91.3	1680						

Compound	IC50 [1] [nM]	Ratio IC50 [2]	IC50 [3] [nM]	remaining at 0.5 h, 5 µM [4] [%]	IC50 [5] [nM]	IC50 [6] [nM]	IC50 [7] [nM]	IC50 [8] [nM]	remaining at 0.5 h, 5 µM [9] [%]
Cn1cc(/C=C/C(=O)NS(=O)(=O)c2ccc(F)c(F)c2)c2c(Oc3ccc(F)cc3F)cccc21	18.5								
Cn1cc(/C=C/C(=O)NS(=O)(=O)c2ccc(F)cc2F)c2c(Oc3ccc4ccccc4c3)cccc21	3.5	32.7	115						
Cn1cc(/C=C/C(=O)NS(=O)(=O)c2ccc(F)c(F)c2)c2c(Oc3ccc(F)cc3Cl)cccc21	13.8	10.5	146						
Cn1cc(/C=C/C(=O)NS(=O)(=O)c2cc(F)ccc2F)c2c(Oc3ccc4ccccc4c3)cccc21	6.5	24.3	157						
Cn1cc(/C=C/C(=O)NS(=O)(=O)c2cc(F)c(F)cc2F)c2c(Oc3ccc(Cl)c(Cl)c3)cccc21	2.6	17.1	45.2		7680	5320	13000	4640	
Cn1cc(/C=C/C(=O)NS(=O)(=O)c2ccc(F)cc2)c2c(Oc3ccc4ccccc4c3)cccc21	9.4	19.4	182						
Cn1cc(/C=C/C(=O)NS(=O)(=O)c2cc(F)c(F)cc2F)c2c(Oc3ccc(Cl)cc3)cccc21	3	132	393						
Cn1cc(/C=C/C(=O)NS(=O)(=O)c2cc(F)c(F)cc2F)c2c(Oc3ccc4ncccc4c3)cccc21	8.5	19.8	168						
Cn1cc(/C=C/C(=O)NS(=O)(=O)c2c(F)cccc2F)c2c(Oc3ccc4ccccc4c3)cccc21	5.9	121	710						
Cn1cc(/C=C/C(=O)NS(=O)(=O)c2cc(F)c(F)cc2F)c2c(Oc3ccc(F)c(F)c3)cccc21	3.8	55	209						
Cn1cc(/C=C/C(=O)NS(=O)(=O)c2cc(F)c(F)cc2F)c2c(Oc3ccc(F)c(Cl)c3)cccc21	9.7	6.3	61.1		> 10000	> 10000	> 10000	3160	
Cn1cc(/C=C/C(=O)NS(=O)(=O)c2c(F)c(F)c(F)c(F)c2F)c2c(Oc3ccc4ccccc4c3)cccc21	5.1								
Cn1cc(/C=C/C(=O)NS(=O)(=O)c2ccc(F)c(F)c2)c2c(Oc3ccc(Cl)c(F)c3)cccc21	23.4	26.3	612						
Cn1cc(/C=C/C(=O)NS(=O)(=O)c2ccc(F)c(F)c2)c2c(Oc3ccc4ncccc4c3)cccc21	1.9	68.7	130						
Cn1cc(/C=C/C(=O)NS(=O)(=O)c2cc(F)c(F)cc2F)c2c(Oc3ccc(Cl)cc3Cl)cccc21	3.2	5.2	16.7	39.1	9300		> 10000	3570	74.7
Cn1cc(/C=C/C(=O)NS(=O)(=O)c2cc(F)c(F)cc2F)c2c(Oc3ccc(Cl)cc3F)cccc21	4.4	35.6	156						
Cn1cc(/C=C/C(=O)NS(=O)(=O)c2ccc(Cl)cc2)c2c(Oc3ccc4ccccc4c3)cccc21	21.9	50.2	1100						
Cn1cc(/C=C/C(=O)NS(=O)(=O)c2cccc(F)c2)c2c(Oc3ccc4ccccc4c3)cccc21	17.5	6.6	116						
